The values below come from publication PMC2217202 (The Journal of General Physiology, 2000).

Like-named read-outs stand apart in the source and are kept apart here.

Data set [1] has as its system AE1. Conditions: ref Knauf et al. 1995; cited from earlier work.
The target in data set [2] is T1, AE1 (band 3) protein in human red blood cells (Homo sapiens, UniProt P02730).
T1 sequence (P02730 1-911): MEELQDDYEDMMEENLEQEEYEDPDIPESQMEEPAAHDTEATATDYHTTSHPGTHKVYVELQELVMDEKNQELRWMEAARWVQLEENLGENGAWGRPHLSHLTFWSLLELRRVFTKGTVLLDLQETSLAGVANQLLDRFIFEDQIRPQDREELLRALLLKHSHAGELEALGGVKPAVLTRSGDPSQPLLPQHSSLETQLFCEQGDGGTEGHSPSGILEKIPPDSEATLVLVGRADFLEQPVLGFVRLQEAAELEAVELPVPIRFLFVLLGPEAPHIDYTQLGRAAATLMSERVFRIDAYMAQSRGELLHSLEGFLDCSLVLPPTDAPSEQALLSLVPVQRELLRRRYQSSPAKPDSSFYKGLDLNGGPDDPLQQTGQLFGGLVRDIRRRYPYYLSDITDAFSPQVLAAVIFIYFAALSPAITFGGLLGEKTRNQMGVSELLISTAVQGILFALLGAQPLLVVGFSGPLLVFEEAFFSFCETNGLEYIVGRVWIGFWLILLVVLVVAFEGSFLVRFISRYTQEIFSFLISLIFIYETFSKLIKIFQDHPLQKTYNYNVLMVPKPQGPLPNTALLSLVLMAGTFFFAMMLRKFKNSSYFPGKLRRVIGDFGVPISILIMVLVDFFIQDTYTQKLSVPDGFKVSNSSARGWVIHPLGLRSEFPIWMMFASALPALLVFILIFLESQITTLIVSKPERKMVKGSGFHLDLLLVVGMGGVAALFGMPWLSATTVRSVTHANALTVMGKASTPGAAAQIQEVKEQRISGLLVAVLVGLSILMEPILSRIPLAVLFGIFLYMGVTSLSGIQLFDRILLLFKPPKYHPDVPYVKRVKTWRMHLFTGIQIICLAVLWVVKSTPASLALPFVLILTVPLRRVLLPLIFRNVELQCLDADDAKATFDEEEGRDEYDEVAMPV
Kind of data set: Inhibition of 36Cl exchange flux at 0°C after short exposure to WW781. Format: cell-based. The settings on record: for rate constant for 36Cl exchange, k: 0°C (control 0.0507); for IC50: read-out: K 1W, 0°C. In outline: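 Human RBCs loaded with 36Cl (10 min, 0°C) without pretreatment, resuspended in ice-cold medium with test compound (0.25-1.5 µM, 1% ethanol); nystatin equalized Cl− for non-150 mM media, citrate-sucrose replacing Cl−. Rapid-filtration samples were taken mostly before 30 s, never after 45 s. k was the slope of ln(P∞−Pt) versus time. Dissociation constants came from nonlinear least-squares single-site fits and Dixon plots.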

Data set [3] addresses T1, AE1 (band 3) protein in human red blood cells. The data set can be described thus: Inhibition of 36Cl exchange flux at 0°C after equilibration with WW781. It is filed as cell-based. The settings on record: for IC50: read-out: K eqW, 0°C, mean ± SEM. In outline:
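Washed human RBCs (150 mM KCl, 20 mM HEPES, 24 mM sucrose, pH 6.9) at 0.25% hematocrit, internal Cl− set by nystatin, pretreated ≥2 min with test compound (1% ethanol), loaded with 36Cl (2-10 µCi/ml, 10 min, 0°C), then efflux into ice-cold medium with the same compound level. In 2 mM Cl− medium, no pretreatment and sampling began ≥4 min. Fit to single-site inhibition.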

In data set [4] the test system is AE1. It is filed as cell-based, human. The settings on record: at saturating concentrations of WW781, 150 mM Cl− inside and outside.
Data set [5] has as its system AE1. The settings on record: cells with 150 mM Cl− inside and outside; ref Raha et al. 1993; cited from earlier work.
The subject of data set [6] is net Cl^− permeability, PCl. Conditions: ref Freedman and Novak 1983; cited from earlier work.

Turning to `CCCCN1C(=O)C(=CC=CC=CC2C(=O)N(CCCC)C(=O)N(CCCC)C2=O)C(=O)N(CCCC)C1=O` [diBA(5)C4, bis-(1,3-dibutylbarbituric acid)-pentamethine oxonol], the “inhibition of the transport system” value in the data set with AE1 [1] was “most potent known inhibitor”.

On to `CCCCN1C(=O)C(C=CC=CC=C2C(=O)N(c3ccc(S(=O)(=O)O)cc3)N=C2C)C(=O)N(CCCC)C1=O` [WW781, [3-methyl-1-p-sulfophenyl-5-pyrazolone-(4)]-[1,3-dibutylbarbituric acid]-pentamethine oxonol], for which the “rate constant for 36Cl exchange, k” value was determined as 0.0389 s⁻¹ in data set [2] (0.25 μM WW781, 150 mM Cl− medium); 0.0316 s⁻¹ in data set [2] (0.5 μM WW781, 150 mM Cl− medium); 0.0274 s⁻¹ in data set [2] (1 μM WW781, 150 mM Cl− medium); 0.0203 s⁻¹ in data set [2] (1.5 μM WW781, 150 mM Cl− medium). For the same compound, the “K 1W,ECl/K 1W,E” value in data set [2] (initial binding) is given as 0.73 − 0.74. For the same compound, the “K 1W,Ei/K 1W,Eo” value in data set [2] (initial binding) amounted to 14. For the same compound, the IC50 is 900 ± 210 nM in data set [2] ([Cli = o] 20 mM, nystatin-treated cells); 590 ± 50 nM in data set [2] ([Cli = o] 150 mM, mean ± SEM); 540 ± 100 nM in data set [2] ([Cli = o] 600 mM, nystatin-treated cells, mean ± SEM); 140 ± 10 nM in data set [2] ([Cli] = 150, [Clo] = 2 mM, mean ± SEM); 66 ± 12 nM in data set [3] ([Cli = o] 150 mM); 143 ± 29 nM in data set [3] ([Cli = o] 600 mM). In addition, the IC50 in data set [3] ([Cli] = 150, [Clo] = 2 mM) was 5.5 ± 0.3 nM. In addition, the “K 2/1W,ECl/K 2/1W,E” value in data set [3] is on record as 0.12 − 0.15. Moreover, in data set [3] (Cl−-loaded forms), the “K 2/1W,ECl” value is 1.8 − 2.2. Moreover, in data set [3] (Ei form), the “K 2/1W,Ei” value is not above 34. For the same compound, the “free energy difference ΔG^0 between complex 2 and complex 1” value in data set [3] (Eo form of AE1, from K 2/1W,Eo) was -1.82 kcal/mol. Moreover, the “K 1W/K eqW” value in data set [3] ([Cli = o] 5 mM) is reported as 15.5; in data set [3] ([Cli = o] 150 mM) it was 9.0; in data set [3] ([Cli = o] 600 mM) it was 3.8; in data set [3] ([Cli] = 150, [Clo] = 2 mM) it was 25.2. Moreover, the “slope of K eqW as a function of [Cl−]” value in data set [3] (best-fit straight line, [Cli] = [Clo] (Fig. 10)) stood at 0.00016 ± 0.00004 μM/mM. Further, the “preference for the Eo form of AE1 as compared with the Ei form” value in data set [3] (both initial binding and equilibrium association) is more than 10 fold. In addition, in data set [3] (equilibrium binding), the “K eqW,Ei/K eqW,Eo” value was not below 12. Besides, the Ki was 280 ± 70 nM in data set [3] (read-out: K eqW,EIi, mean ± SEM of two experiments) and 33 to 46 nM in data set [3] (read-out: K eqW,Ei (minimum value), range over both estimates of K eqW,E). Also, the “half-time for formation of complex 2” value with AE1 [4] is 33 s. In addition, in the data set on AE1 [5], the “k W-AE1,W•AE1 (backward rate constant, complex 2 to complex 1)” value is 0.15 min⁻¹. For the same compound, in the data set on AE1 [5], the “k W•AE1,W-AE1 (forward rate constant for formation of complex 2)” value was approximately 1.1 min⁻¹. Besides, in data set [6], the “effect on net Cl− permeability, PCl” value is reported as “increase”.
